From ChEMBL document CHEMBL1155938, “Design, synthesis and biological evaluation of new tryptamine and tetrahydro-beta-carboline-based selective inhibitors of CDK4” (Bioorg Med Chem, 2008)

What was measured:
[1] = target: Cyclin-dependent kinase 2 (Homo sapiens, UniProt P24941); test: Inhibition of human CDK2/GST-cyclin A expressed in Sf9 cells assessed as histone phosphorylation
How it was run: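 Sf-9 co-expressed CDK2 with GST-cyclin A, purified on glutathione-agarose and dialysed. Histone H1 was the substrate, in 40 mM Tris pH 7.5, 20 mM MgCl₂, 0.1 mg/mL BSA with phosphatase/protease inhibitors and DTT. Compounds came from 10 mM DMSO stock, serially diluted. 200 ng enzyme was incubated 30 min at 30 °C. ATP depletion was read by Kinase-Glo luminescence, and IC50 derived.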

[2] = target: Cyclin-dependent kinase 4/cyclin D1 (Homo sapiens, UniProt P11802); test: Inhibition of human CDK4/GST-cyclin D1 expressed in Sf9 cells assessed as retinoblastoma GST-RB152 phosphorylation
How it was run: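 CDK4 with GST-cyclin D1 was co-expressed in Sf-9, purified on glutathione-agarose and dialysed. The substrate was GST-RB152, expressed in E. coli BL21(DE3)pLysS (4 mM IPTG, 4 h, 37 °C). The buffer was 40 mM Tris pH 7.5, 20 mM MgCl₂, 0.1 mg/mL BSA plus inhibitors and DTT. 200 ng enzyme ran 30 min at 30 °C. Kinase-Glo luminescence (ATP depletion) gave IC50.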

Cyclin-dependent kinase 4/cyclin D1, sequence (P11802 whole entry): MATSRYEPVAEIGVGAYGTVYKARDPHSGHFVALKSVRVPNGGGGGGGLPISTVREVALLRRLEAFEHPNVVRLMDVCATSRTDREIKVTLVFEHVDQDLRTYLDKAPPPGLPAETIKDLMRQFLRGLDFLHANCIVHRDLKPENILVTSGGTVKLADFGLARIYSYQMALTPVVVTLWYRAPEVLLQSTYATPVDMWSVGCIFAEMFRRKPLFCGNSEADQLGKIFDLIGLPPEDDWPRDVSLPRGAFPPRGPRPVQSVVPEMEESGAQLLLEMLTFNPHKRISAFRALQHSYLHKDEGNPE
Cyclin-dependent kinase 4/cyclin D1, sequence (P24385 whole entry, further chain): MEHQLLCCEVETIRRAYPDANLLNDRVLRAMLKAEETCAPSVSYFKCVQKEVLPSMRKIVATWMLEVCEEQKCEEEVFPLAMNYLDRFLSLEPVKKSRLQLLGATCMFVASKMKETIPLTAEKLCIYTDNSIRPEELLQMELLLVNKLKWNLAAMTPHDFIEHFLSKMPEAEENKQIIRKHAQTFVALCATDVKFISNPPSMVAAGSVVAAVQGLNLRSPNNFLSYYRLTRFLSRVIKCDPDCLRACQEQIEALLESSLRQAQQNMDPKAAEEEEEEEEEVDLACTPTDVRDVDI

O=C(c1ccc(-c2cccc(F)c2)cc1)N1CCc2c([nH]c3ccccc23)C1
IC50 [1]: 296 µM
IC50 [2]: 21 µM

CN(CCc1c[nH]c2ccccc12)C(=O)c1ccc(-c2ccc(C(C)(C)C)cc2)cc1
IC50 [1]: 745 µM
IC50 [2]: 11.2 µM

COc1ccccc1-c1ccc(C(=O)N2CCc3c([nH]c4ccccc34)C2)cc1
IC50 [1]: 321 µM
IC50 [2]: 22 µM

O=C(NCCc1c[nH]c2ccccc12)c1ccc(-c2ccc(F)cc2)cc1
IC50 [1]: 764 µM
IC50 [2]: 15 µM

O=C(c1ccc(-c2ccc(F)cc2)cc1)N1CCc2c([nH]c3ccccc23)C1
IC50 [1]: 438 µM
IC50 [2]: 12 µM

COc1ccccc1-c1ccccc1C(=O)NCCc1c[nH]c2ccccc12
IC50 [1]: 375 µM
IC50 [2]: 26 µM

CN(CCc1c[nH]c2ccccc12)C(=O)c1ccc(-c2ccccc2)cc1
IC50 [2]: 6 µM

O=C(NCCc1c[nH]c2ccccc12)c1ccc(-c2ccccc2)cc1
IC50 [1]: 855 µM
IC50 [2]: 16 µM

O=C(c1ccccc1-c1cccnc1)N1CCc2c([nH]c3ccccc23)C1
IC50 [1]: 312 µM
IC50 [2]: 36 µM

CC(C)(C)c1ccc(-c2ccccc2C(=O)NCCc2c[nH]c3ccccc23)cc1
IC50 [1]: 262 µM
IC50 [2]: 38 µM

COc1ccc(-c2ccc(C(=O)N(C)CCc3c[nH]c4ccccc34)cc2)cc1
IC50 [1]: 289 µM
IC50 [2]: 49 µM

COc1cccc(-c2cccc(C(=O)N3CCc4c([nH]c5ccccc45)C3)c2)c1
IC50 [1]: 362 µM
IC50 [2]: 33 µM

CN(CCc1c[nH]c2ccccc12)C(=O)c1ccc(-c2ccncc2)cc1
IC50 [1]: 92 µM
IC50 [2]: 26 µM

O=C1c2ccccc2-[n+]2ccc3c([nH]c4ccccc43)c21 [FASCAPLYSIN CHLORIDE]
IC50 [1]: 500 µM
IC50 [2]: 0.55 µM

COc1cccc(-c2ccccc2C(=O)NCCc2c[nH]c3ccccc23)c1
IC50 [1]: 926 µM
IC50 [2]: 53 µM

O=C(c1cccc(-c2ccccc2F)c1)N1CCc2c([nH]c3ccccc23)C1
IC50 [1]: 335 µM
IC50 [2]: 18 µM

O=C(NCCc1c[nH]c2ccccc12)c1cccc(-c2cccnc2)c1
IC50 [1]: 150 µM
IC50 [2]: 30 µM

Cc1cccc(-c2ccccc2C(=O)N2CCc3c([nH]c4ccccc34)C2)c1
IC50 [1]: 386 µM
IC50 [2]: 26 µM

CN(CCc1c[nH]c2ccccc12)C(=O)c1ccc(-c2ccc(-c3ccccc3)cc2)cc1
IC50 [1]: 91 µM
IC50 [2]: 35 µM

O=C(NCCc1c[nH]c2ccccc12)c1cccc(-c2ccccc2)c1
IC50 [1]: 1000 µM
IC50 [2]: 86 µM

O=C(c1ccc(-c2ccccc2F)cc1)N1CCc2c([nH]c3ccccc23)C1
IC50 [1]: 310 µM
IC50 [2]: 17 µM

O=C(c1cccc(-c2ccc(F)cc2)c1)N1CCc2c([nH]c3ccccc23)C1
IC50 [1]: 318 µM
IC50 [2]: 25 µM

O=C(c1ccccc1-c1ccncc1)N1CCc2c([nH]c3ccccc23)C1
IC50 [1]: 354 µM
IC50 [2]: 39 µM

O=C(c1ccccc1-c1cccc(F)c1)N1CCc2c([nH]c3ccccc23)C1
IC50 [1]: 480 µM
IC50 [2]: 35 µM

COc1ccc(-c2ccc(C(=O)NCCc3c[nH]c4ccccc34)cc2)cc1
IC50 [1]: 1090 µM
IC50 [2]: 48 µM

O=C(NCCc1c[nH]c2ccccc12)c1ccccc1-c1cccc(F)c1
IC50 [1]: 417 µM
IC50 [2]: 20 µM

O=C(c1ccccc1-c1ccccc1F)N1CCc2c([nH]c3ccccc23)C1
IC50 [1]: 434 µM
IC50 [2]: 19 µM

Cc1ccc(-c2ccc(C(=O)NCCc3c[nH]c4ccccc34)cc2)cc1
IC50 [1]: 816 µM
IC50 [2]: 18 µM

CC(C)(C)c1ccc(-c2ccc(C(=O)NCCc3c[nH]c4ccccc34)cc2)cc1
IC50 [1]: 790 µM
IC50 [2]: 9.2 µM

Cc1cccc(-c2ccccc2C(=O)NCCc2c[nH]c3ccccc23)c1
IC50 [1]: 406 µM
IC50 [2]: 15 µM

Cc1cccc(-c2cccc(C(=O)N3CCc4c([nH]c5ccccc45)C3)c2)c1
IC50 [1]: 465 µM
IC50 [2]: 11 µM

Cc1ccc(-c2ccc(C(=O)N(C)CCc3c[nH]c4ccccc34)cc2)cc1
IC50 [1]: 70 µM
IC50 [2]: 24 µM

COc1ccc(-c2ccccc2C(=O)NCCc2c[nH]c3ccccc23)cc1
IC50 [1]: 921 µM
IC50 [2]: 79 µM

Cc1ccc(-c2ccc(C(=O)N3CCc4c([nH]c5ccccc45)C3)cc2)cc1
IC50 [1]: 736 µM
IC50 [2]: 9 µM

Cc1ccc(-c2cccc(C(=O)N3CCc4c([nH]c5ccccc45)C3)c2)cc1
IC50 [1]: 466 µM
IC50 [2]: 24 µM

O=C(NCCc1c[nH]c2ccccc12)c1ccccc1-c1ccc(F)cc1
IC50 [1]: 1220 µM
IC50 [2]: 38 µM

CN(CCc1c[nH]c2ccccc12)C(=O)c1ccc(-c2ccc(F)cc2)cc1
IC50 [1]: 875 µM
IC50 [2]: 21 µM

Cc1ccccc1-c1ccc(C(=O)N2CCc3c([nH]c4ccccc34)C2)cc1
IC50 [1]: 340 µM
IC50 [2]: 32 µM

O=C(c1ccccc1-c1ccc(F)cc1)N1CCc2c([nH]c3ccccc23)C1
IC50 [1]: 357 µM
IC50 [2]: 23 µM

O=C(c1cccc(-c2cccc(F)c2)c1)N1CCc2c([nH]c3ccccc23)C1
IC50 [1]: 611 µM
IC50 [2]: 27 µM

COc1ccccc1-c1cccc(C(=O)N2CCc3c([nH]c4ccccc34)C2)c1
IC50 [1]: 1110 µM
IC50 [2]: 79 µM

Cc1cccc(-c2ccc(C(=O)N3CCc4c([nH]c5ccccc45)C3)cc2)c1
IC50 [1]: 405 µM
IC50 [2]: 25 µM

COc1cccc(-c2ccc(C(=O)N3CCc4c([nH]c5ccccc45)C3)cc2)c1
IC50 [1]: 424 µM
IC50 [2]: 28 µM

Cc1ccccc1-c1cccc(C(=O)N2CCc3c([nH]c4ccccc34)C2)c1
IC50 [1]: 665 µM
IC50 [2]: 75 µM
